How the values were obtained:
Type in all cases: functional
CCRF-CEM = assay: Growth inhibition of human CCRF-CEM cells after 48 hrs; settings: for CC50: read-out: LC50 (the source's name)
Procedure, shortened: (§1)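 NCI in vitro disease-oriented human tumor cell line screen. Compounds passing a one-dose primary assay (MCF-7, NCI-H460, SF-268; pass = growth of any line reduced to 32% or less) were tested on the 60-line panel over a 5-log dose range. Compounds were dissolved in DMSO, with under 1% DMSO in final dilutions, and tested in duplicate at 6×10^4 cells/ml. Cells were incubated at 37 °C in 5% CO2 for 48 h, then diluted 10-fold in saline and counted with a Coulter counter, with counts corrected for dilution. Controls held PBS/DMSO at identical dilutions. GI50 was reported per line and as subpanel/full-panel mean-graph midpoint.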

HL-60(TB) = assay: Growth inhibition of human HL-60(TB) cells after 48 hrs; settings: HL-60, 48 h; for CC50: read-out: LC50 (the source's name)
Procedure, shortened: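 NCI 60-cell-line screen over a 5-log dose range. Compounds were dissolved in DMSO, final DMSO under 1%. Duplicate wells were seeded at 6×10^4 cells/ml, with PBS/DMSO vehicle controls at identical dilutions. Cells were incubated 48 h at 37 °C in humidified 5% CO2, diluted 10-fold in saline, and counted by Coulter counter with dilution correction. GI50 read-out.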

K562 = assay: Growth inhibition of human K562 cells after 48 hrs; settings: K562, 48 h; procedure, shortened: as §1
RPMI-8226 = assay: Growth inhibition of human RPMI8226 cells after 48 hrs; settings: RPMI-8226, 48 h; for CC50: read-out: LC50 (the source's name); procedure, shortened: as §1
SF-539 = assay: Growth inhibition of human SF539 cells after 48 hrs; settings: SF-539, 48 h; for CC50: read-out: LC50 (the source's name); procedure, shortened: as §1
SK-MEL-2 = assay: Growth inhibition of human SK-MEL-2 cells after 48 hrs; settings: SK-MEL-2, 48 h; procedure, shortened: as §1
UACC-257 = assay: Growth inhibition of human UACC257 cells after 48 hrs; settings: UACC-257, 48 h; procedure, shortened: as §1
MCF7 = assay: Growth inhibition of human MCF7 cells after 48 hrs; settings: MCF7, 48 h; for CC50: read-out: LC50 (the source's name); procedure, shortened: as §1
T47D = assay: Growth inhibition of human T47D cells after 48 hrs; procedure, shortened: as §1
[1] = Growth inhibition of human leukemia cells after 48 hrs; settings: Leukemia cell; procedure, shortened: as §1
NSCLC = assay: Growth inhibition of human NSCLC cells after 48 hrs; procedure, shortened: as §1
[2] = Growth inhibition of human Colon cancer cells after 48 hrs; settings: Cancer cell lines; procedure, shortened: as §1
[3] = Growth inhibition of human CNS cancer cells after 48 hrs; settings: Cancer cell lines; procedure, shortened: as §1
[4] = Growth inhibition of human melanoma cells after 48 hrs; settings: Melanoma cell; procedure, shortened: as §1
[5] = Growth inhibition of human ovarian cancer cells after 48 hrs; settings: Cancer cell lines; procedure, shortened: as §1
[6] = Growth inhibition of human renal cancer cells after 48 hrs; settings: Cancer cell lines; procedure, shortened: as §1
[7] = Growth inhibition of human prostate cancer cells after 48 hrs; settings: Cancer cell lines; for CC50: read-out: LC50 (the source's name); procedure, shortened: as §1
[8] = Growth inhibition of human breast cancer cells after 48 hrs; settings: Cancer cell lines; procedure, shortened: as §1
[9] = read-out: LC50 (the source's name)

Q: Which GI50 (CCRF-CEM) does the source give for `O=S(=O)(Nc1nccs1)c1ccc(Nc2nc(-c3cccs3)nc3ccc(I)cc23)cc1` here?
A: 2 µM

Q: What about the TGI (CCRF-CEM) of the same molecule?
A: 4 µM

Q: What about the CC50 (CCRF-CEM) of the same molecule?
A: 9 µM

Q: What about the GI50 (HL-60(TB)) of the same molecule?
A: 32 µM

Q: And the TGI (HL-60(TB))?
A: 80 µM

Q: What about the CC50 (HL-60(TB)) of the same molecule?
A: > 100 µM

Q: What about the GI50 (K562) of the same molecule?
A: 38 µM

Q: And the LC50 (concentration killing 50% of cells) (K562)?
A: > 100 µM

Q: What about the TGI (K562) of the same molecule?
A: > 100 µM

Q: What about the GI50 (RPMI-8226) of the same molecule?
A: 1 µM

Q: What about the TGI (RPMI-8226) of the same molecule?
A: 3 µM

Q: What about the CC50 (RPMI-8226) of the same molecule?
A: 8 µM

Q: What about the GI50 (SF-539) of the same molecule?
A: 32 µM

Q: What about the TGI (SF-539) of the same molecule?
A: 60 µM

Q: And the CC50 (SF-539)?
A: > 100 µM

Q: And the GI50 (SK-MEL-2)?
A: 22 µM

Q: And the LC50 (SK-MEL-2)?
A: > 100 µM

Q: And the TGI (SK-MEL-2)?
A: 47 µM

Q: And the GI50 (UACC-257)?
A: 0.04 µM

Q: And the LC50 (UACC-257)?
A: 95 µM

Q: What about the TGI (UACC-257) of the same molecule?
A: 28 µM

Q: What about the GI50 (MCF7) of the same molecule?
A: 26 µM

Q: And the TGI (MCF7)?
A: > 100 µM

Q: What about the CC50 (MCF7) of the same molecule?
A: > 100 µM

Q: What about the GI50 (T47D) of the same molecule?
A: 15 µM

Q: And the LC50 (T47D)?
A: > 100 µM

Q: What about the TGI (T47D) of the same molecule?
A: 51 µM

Q: What about the GI50 [1] of the same molecule?
A: 21.7 µM

Q: And the TGI [1]?
A: 59.2 µM

Q: What about the CC50 [1, 9] of the same molecule?
A: 69.4 µM

Q: And the GI50 (NSCLC)?
A: 23.3 µM

Q: What about the LC50 (concentration killing 50% of cells) (NSCLC) of the same molecule?
A: 92.4 µM

Q: And the TGI (NSCLC)?
A: 65.2 µM

Q: And the GI50 [2]?
A: 24.3 µM

Q: What about the LC50 [2] of the same molecule?
A: 87.3 µM

Q: What about the TGI [2] of the same molecule?
A: 61.1 µM

Q: What about the GI50 [3] of the same molecule?
A: 27.7 µM

Q: What about the TGI [3] of the same molecule?
A: 68.3 µM

Q: What about the GI50 [4] of the same molecule?
A: 18.9 µM

Q: What about the LC50 (lethal concentration 50%) [4] of the same molecule?
A: 92.1 µM

Q: What about the TGI [4] of the same molecule?
A: 45.5 µM

Q: What about the GI50 [5] of the same molecule?
A: 25.8 µM

Q: What about the TGI [5] of the same molecule?
A: 68.9 µM

Q: What about the GI50 [6] of the same molecule?
A: 28.3 µM

Q: And the TGI [6]?
A: 79.6 µM

Q: And the GI50 [7]?
A: 13.9 µM

Q: And the TGI [7]?
A: 35.9 µM

Q: And the CC50 [7]?
A: 73 µM

Q: What about the GI50 [8] of the same molecule?
A: 25.9 µM

Q: And the TGI [8]?
A: 74.9 µM

Q: With `NS(=O)(=O)c1ccc(CNc2nc(-c3cccs3)nc3ccc(I)cc23)cc1` as the molecule, how does the GI50 (CCRF-CEM) read?
A: 22 µM

Q: What about the TGI (CCRF-CEM) of the same molecule?
A: 60 µM

Q: And the CC50 (CCRF-CEM)?
A: > 100 µM

Q: What about the GI50 (HL-60(TB)) of the same molecule?
A: 30 µM

Q: What about the TGI (HL-60(TB)) of the same molecule?
A: > 100 µM

Q: And the CC50 (HL-60(TB))?
A: > 100 µM

Q: What about the GI50 (K562) of the same molecule?
A: 37 µM

Q: And the LC50 (concentration killing 50% of cells) (K562)?
A: > 100 µM

Q: And the TGI (K562)?
A: > 100 µM

Q: And the GI50 (RPMI-8226)?
A: 19 µM

Q: And the TGI (RPMI-8226)?
A: 50 µM

Q: And the CC50 (RPMI-8226)?
A: > 100 µM

Q: What about the GI50 (SF-539) of the same molecule?
A: 11 µM

Q: What about the TGI (SF-539) of the same molecule?
A: 31 µM

Q: And the CC50 (SF-539)?
A: 85 µM

Q: What about the GI50 (SK-MEL-2) of the same molecule?
A: 18 µM

Q: What about the LC50 (SK-MEL-2) of the same molecule?
A: 61 µM

Q: What about the TGI (SK-MEL-2) of the same molecule?
A: 33 µM

Q: What about the GI50 (UACC-257) of the same molecule?
A: 14 µM

Q: And the LC50 (UACC-257)?
A: 54 µM

Q: What about the TGI (UACC-257) of the same molecule?
A: 28 µM

Q: And the GI50 (MCF7)?
A: 0.6 µM

Q: And the TGI (MCF7)?
A: 16 µM

Q: What about the CC50 (MCF7) of the same molecule?
A: > 100 µM

Q: What about the GI50 (T47D) of the same molecule?
A: 0.2 µM

Q: What about the LC50 (T47D) of the same molecule?
A: 82 µM

Q: What about the TGI (T47D) of the same molecule?
A: 18 µM

Q: What about the GI50 [1] of the same molecule?
A: 23.9 µM

Q: And the TGI [1]?
A: 72.3 µM

Q: What about the GI50 (NSCLC) of the same molecule?
A: 14.7 µM

Q: And the LC50 (concentration killing 50% of cells) (NSCLC)?
A: 82.2 µM

Q: What about the TGI (NSCLC) of the same molecule?
A: 37 µM

Q: What about the GI50 [2] of the same molecule?
A: 16.7 µM

Q: What about the LC50 [2] of the same molecule?
A: 66.4 µM

Q: What about the TGI [2] of the same molecule?
A: 37.3 µM

Q: What about the GI50 [3] of the same molecule?
A: 18.2 µM

Q: What about the TGI [3] of the same molecule?
A: 42.4 µM

Q: And the CC50 [3, 9]?
A: 89 µM

Q: What about the GI50 [4] of the same molecule?
A: 16 µM

Q: And the LC50 (lethal concentration 50%) [4]?
A: 58.3 µM

Q: And the TGI [4]?
A: 30.5 µM

Q: What about the GI50 [5] of the same molecule?
A: 15.7 µM

Q: And the LC50 [5]?
A: 89.1 µM

Q: And the TGI [5]?
A: 42.6 µM

Q: And the GI50 [6]?
A: 13.6 µM

Q: And the TGI [6]?
A: 36.1 µM

Q: What about the CC50 [6, 9] of the same molecule?
A: 88.1 µM

Q: And the GI50 [7]?
A: 17.1 µM

Q: And the TGI [7]?
A: 41.8 µM

Q: What about the CC50 [7] of the same molecule?
A: 80.8 µM

Q: And the GI50 [8]?
A: 12.3 µM

Q: And the LC50 [8]?
A: 80.8 µM

Q: What about the TGI [8] of the same molecule?
A: 32.1 µM
